Results: ChEMBL document CHEMBL3603782, “Antimalarial benzoheterocyclic 4-aminoquinolines: Structure-activity relationship, in vivo evaluation, mechanistic and bioactivation studies” (Bioorg Med Chem, 2015)
Calls of active or inactive are those of the source. No cut-off for these calls is given here.

Tests used:
[1] = tested on: Plasmodium falciparum; assay: Antiplasmodial activity against multidrug-resistant Plasmodium falciparum K1 infected in human erythrocytes after 48 hrs by [3H]-hypoxanthine incorporation assay; format: functional, organism-based
How it was run: (§1)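 Modified [3H]-hypoxanthine incorporation assay against P. falciparum NF54 (sensitive) and K1 (multidrug-resistant). Values are means of ≥2 or ≥3 independent experiments. The resistance index is the K1 IC50 divided by the NF54 IC50.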

[2] = tested on: Plasmodium falciparum; assay: Resistance index, ratio of IC50 for multidrug-resistant Plasmodium falciparum K1 to IC50 for Plasmodium falciparum W2; format: functional
[3] = tested on: Plasmodium falciparum; assay: Antiplasmodial activity against Plasmodium falciparum W2 infected in human erythrocytes after 48 hrs by [3H]-hypoxanthine incorporation assay; format: functional, organism-based
[4] = tested on: Plasmodium berghei; assay: Antimalarial activity against GFP-transfected Plasmodium berghei ANKA infected in mouse assessed as mean survival days at 50 mg/kg, po qd administered for 4 days; format: functional
How it was run: (§2)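 Mice (n = 3) infected with GFP-transfected P. berghei ANKA. Compound given orally, dissolved in a vehicle containing ethanol and diluted 10× with water. Multi-dose arms were dosed once daily on four consecutive days (4, 24, 48, 72 h post-infection). Parasitaemia was measured by flow cytometry, detection limit 0.1%. Activity is % reduction relative to controls. Survival was followed for 30 days.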

[5] = tested on: Plasmodium berghei; assay: Antimalarial activity against GFP-transfected Plasmodium berghei ANKA infected in mouse assessed as reduction in parasitemia at 50 mg/kg, po qd administered for 4 days measured on day 4 post last dose by flow cytometric analysis relative to control; format: functional; design: scale not given: the % may be the effect or the level left
[6] = Selectivity index, ratio of IC50 for CHO cells to IC50 for chloroquine-sensitive Plasmodium falciparum NF54; format: toxicity, cell-based; settings: hamster, read-out: Ratio IC50
[7] = Inhibition of beta haematin formation after 5 to 6 hrs by pyridine-ferrichrome method; format: physicochemical
How it was run: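 Modified β-haematin inhibition assay. Compounds from DMSO stocks, 0–1000 µM final, in duplicate. NP-40 added (30.55 µM). Haematin suspension added to give 0.5 M acetate pH 4.8 and 100 µM haematin, then incubated 5–6 h at 37 °C. Free haeme detected with pyridine/H2O/acetone/0.2 M HEPES pH 7.4 reagent (final pyridine ~5% v/v) plus acetone, and absorbance read.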

[8] = tested on: Plasmodium falciparum; assay: Antiplasmodial activity against chloroquine-sensitive Plasmodium falciparum NF54 infected in human erythrocytes after 48 hrs by [3H]-hypoxanthine incorporation assay; format: functional, organism-based; how it was run: as §1
[9] = Metabolic stability in human liver microsomes assessed as compound remaining at […] after 30 mins by HPLC-MS/MS analysis in presence of NADPH; format: ADME; settings: read-out: Stability
[10] = Lipophilicity, log P of the compound; format: physicochemical; settings: octanol/water
[11] = Metabolic stability in BALB/c mouse liver microsomes assessed as compound remaining at […] after 30 mins by HPLC-MS/MS analysis in presence of NADPH; format: ADME; settings: read-out: Stability
[12] = tested on: Plasmodium falciparum; assay: Resistance index, ratio of IC50 for multidrug-resistant Plasmodium falciparum K1 to IC50 for chloroquine-sensitive Plasmodium falciparum NF54; format: functional; how it was run: as §1
[13] = tested on: CHO; assay: Cytotoxicity against CHO cells by MTT assay; format: cell-based; settings: Cricetulus griseus
How it was run: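 CHO cells, MTT assay. Stocks 20 mg/mL in DMSO, diluted in complete medium; undissolved samples tested as suspensions. Emetine served as reference (10-fold dilutions, 6 concentrations, lowest 0.001 µg/mL). IC50 derived from full dose–response curves by non-linear fitting.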

[14] = Volume of distribution in C57Bl/6 mouse at 5 mg/kg, iv; format: ADME, organism-based; settings: in vivo
How it was run: (§3)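 C57Bl/6 mice, n = 3 per route. IV group dosed 5 mg/kg in DMSO, PEG, EtOH, PPG (2:6:1:7, v/v); tail-tip blood (20 µL) at 0.08, 0.5, 1, 3, 7 and 24 h. Oral group received a single 20 mg/kg gavage as a suspension in 0.5% HPMC in water; blood at 0.5, 1, 3, 5 and 24 h. Whole-blood LC–MS/MS (10–5000 ng/mL) after methanol protein precipitation; non-compartmental analysis.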

[15] = Elimination half life in C57Bl/6 mouse at 5 mg/kg, iv; format: ADME, organism-based; settings: in vivo, read-out: beta t1/2 (converted); how it was run: as §3
[16] = Elimination half life in C57Bl/6 mouse at 20 mg/kg, po; format: ADME, organism-based; settings: in vivo, read-out: beta t1/2 (converted); how it was run: as §3
[17] = Oral bioavailability in C57Bl/6 mouse at 20 mg/kg; format: ADME, organism-based; settings: in vivo; how it was run: as §3
[18] = tested on: Plasmodium berghei; assay: Antimalarial activity against GFP-transfected Plasmodium berghei ANKA infected in mouse assessed as mean survival days at 10 mg/kg, po qd administered for 4 days; format: functional; how it was run: as §2
[19] = Tmax in C57Bl/6 mouse at 20 mg/kg, po; format: ADME, organism-based; settings: in vivo; how it was run: as §3
[20] = tested on: Plasmodium berghei; assay: Antimalarial activity against GFP-transfected Plasmodium berghei ANKA infected in mouse assessed as reduction in parasitemia at 50 mg/kg, po by flow cytometric analysis relative to control; format: functional; design: scale not given: the % may be the effect or the level left
[21] = tested on: Plasmodium berghei; assay: Antimalarial activity against GFP-transfected Plasmodium berghei ANKA infected in mouse assessed as cure rate at 50 mg/kg, po qd administered for 4 days measured over 30 days; format: functional, organism-based
[22] = tested on: Mus musculus; assay: AUC in C57Bl/6 mouse at 20 mg/kg, po; format: ADME, organism-based; settings: in vivo; how it was run: as §3
[23] = Cmax in C57Bl/6 mouse at 20 mg/kg, po; format: ADME, organism-based; design: dose 20 mg/kg, route oral; settings: in vivo; how it was run: as §3
[24] = tested on: Mus musculus; assay: AUC in C57Bl/6 mouse at 5 mg/kg, iv; format: ADME, organism-based; settings: in vivo; how it was run: as §3
[25] = tested on: Plasmodium berghei; assay: Antimalarial activity against GFP-transfected Plasmodium berghei ANKA infected in mouse assessed as mean survival days at 50 mg/kg, po; format: functional; how it was run: as §2
[26] = Cmax in C57Bl/6 mouse at 5 mg/kg, iv; format: ADME, organism-based; design: dose 5 mg/kg, route intravenous; settings: in vivo; how it was run: as §3
[27] = Total clearance in C57Bl/6 mouse at 5 mg/kg, iv; format: ADME, organism-based; settings: in vivo; how it was run: as §3
[28] = tested on: Plasmodium berghei; assay: Antimalarial activity against GFP-transfected Plasmodium berghei ANKA infected in mouse assessed as reduction in parasitemia at 10 mg/kg, po qd administered for 4 days measured on day 4 post last dose by flow cytometric analysis relative to control; format: functional; design: scale not given: the % may be the effect or the level left
[29] = Drug metabolism assessed as ratio of sum of compound adduct peak area to clozapine adduct peak area by GSH trapping method; format: physicochemical
[30] = Stability of the compound by methoxylamine trapping method; format: physicochemical
[31] = Stability of the compound by potassium cyanide trapping method; format: physicochemical
[32] = tested on: Plasmodium berghei; assay: Antimalarial activity against GFP-transfected Plasmodium berghei ANKA infected in mouse assessed as mean survival days at 30 mg/kg, po qd administered for 4 days; format: functional; how it was run: as §2
[33] = tested on: Mus musculus; assay: Toxicity in mouse infected with GFP-transfected Plasmodium berghei ANKA at 50 mg/kg, po qd administered for 4 days measured over 30 days; format: organism-based; settings: in vivo, 720 h
[34] = tested on: Plasmodium berghei; assay: Antimalarial activity against GFP-transfected Plasmodium berghei ANKA infected in mouse assessed as cure rate at 10 mg/kg, po qd administered for 4 days measured over 30 days; format: functional, organism-based

SMILES	IC50 [1] [nM]	Ratio IC50 [2]	MSD [4] [days]	Activity [5] [%]	selectivity ratio [6]	IC50 [7] [nM]	IC50 [8] [nM]	remaining at 0.5 h [9] [%]	logP [10]	remaining at 0.5 h [11] [%]	Ratio IC50 [12]	IC50 [13] [nM]	MSD [18] [days]	Activity [28] [%]	further results
Clc1ccc2c(Nc3ccc4[nH]c(NCCN5CCOCC5)nc4c3)ccnc2c1	742	3.93	–	–	–	–	–	–	–	–	–	–	–	–	IC50 [3]: 189 nM
Clc1ccc2c(Nc3ccc4oc(NCCN5CCCCC5)nc4c3)ccnc2c1	24	–	27	99.9	758	89000	10	71	4.11	41	2.4	7580	–	–	–
Clc1ccc2c(Nc3ccc4oc(NCCCN5CCCCC5)nc4c3)ccnc2c1	39	–	>30	99.8	1060	105000	10	70	4.16	49	3.9	10600	15.7	99.8	Vd [14]: 24.5 L/kg; half-life [15]: 10 h; half-life [16]: 10.9 h; bioavailability [17]: 56%; Tmax [19]: 2.9 h; Activity [20]: 99.5%; Activity [21]: Active; AUC [22]: 1020 (umol/L).min; Cmax [23]: 1010 nM; AUC [24]: 454 (umol/L).min; MSD [25]: 14 days; Cmax [26]: 2740 nM; clearance [27]: 28.3 mL/min/kg
Clc1ccc2c(Nc3ccc4sc(NCCN5CCOCC5)nc4c3)ccnc2c1	–	0.63	–	–	–	–	–	–	–	–	–	–	–	–	Ratio [29]: 1.13
CCN(CC)Cc1cc(Nc2ccnc3cc(Cl)ccc23)ccc1O [AMODIAQUINE]	8	1.6	>30	99.9	36800	43500	4	–	–	–	2.5	147000	>30	100	IC50 [3]: 5 nM
CC(C)(C)Nc1nc2cc(Nc3ccnc4cc(Cl)ccc34)ccc2s1	–	0.79	–	–	–	–	–	–	–	–	–	–	–	–	Ratio [29]: 0.74; Stability [30]: Unstable; Stability [31]: Unstable
CCN(CC)CCCC(C)Nc1ccnc2cc(Cl)ccc12 (configuration not stated) [CHLOROQUINE]	–	–	–	–	–	–	–	–	–	–	–	–	16	99.9	MSD [32]: 24 days
Clc1ccc2c(Nc3ccc4oc(NCCN5CCCC5)nc4c3)ccnc2c1	–	2.75	>30	99.8	327	91500	15	62	–	81	3.73	4900	>30	99.8	Activity [33]: Non-toxic; Activity [20]: 99.5%; Activity [21]: Active; Activity [34]: Active; MSD [25]: 23.3 days
CCNc1nc2cc(Nc3ccnc4cc(Cl)ccc34)ccc2[nH]1	–	0.5	–	–	–	–	–	–	–	–	–	–	–	–	Stability [30]: Unstable; Stability [31]: Unstable
CN(C)CCNc1nc2cc(Nc3ccnc4cc(Cl)ccc34)ccc2o1	42	–	29.3	99.8	633	363000	12	> 99	3.38	> 99	3.5	7590	24	99.9	Activity [20]: 99.5%; MSD [25]: 13.7 days
CCNc1nc2cc(Nc3ccnc4cc(Cl)ccc34)ccc2o1	–	1.88	–	–	–	80200	466	81	3.75	1	2.15	–	–	–	Stability [30]: Unstable; Stability [31]: Unstable
Clc1ccc2c(Nc3ccc4sc(NCCN5CCCCC5)nc4c3)ccnc2c1	–	0.54	–	–	–	–	–	–	–	–	–	–	–	–	Ratio [29]: 0.88
